From ChEMBL document CHEMBL3091313, “Amino acids derived benzoxazepines: design, synthesis and antitumor activity” (Bioorg Med Chem Lett, 2013)
Active and inactive are the calls of the source. The calls are words filed in the database; no cut-off is given here.

How the values were obtained:
MCF7 [1] = assay: Cell cycle arrest in human MCF7 cells assessed as increase in p21 mRNA level at 1 to 5 uM after 12 hrs by QRT-PCR method; format: functional, cell-based
MDA-MB-231 [2] = assay: Cell cycle arrest in human MDA-MB-231 cells assessed as accumulation at G2 phase at 1 uM after 24 hrs using propidium iodide staining by flow cytometry (reference value: 18.75 %); format: functional
MCF7 [3] = assay: Induction of apoptosis in human MCF7 cells assessed as early apoptotic cells at 1 uM after 24 hrs using annexin V/PI staining by flow cytometry (reference value: 3.19 %); format: functional
MCF7 [4] = assay: Cell cycle arrest in human MCF7 cells assessed as accumulation at S phase at 1 uM after 24 hrs using propidium iodide staining by flow cytometry (reference value: 24.81 %); format: functional
MCF7 [5] = assay: Cell cycle arrest in human MCF7 cells assessed as increase in p21 protein level at 5 uM after 12 to 24 hrs by immunoblotting method; format: functional, cell-based
MCF7 [6] = assay: Antiproliferative activity against human MCF7 cells after 72 hrs by MTT assay; format: functional, cell-based; settings: MCF7, 72 h
How it was run: (§1)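 MCF-7 (ER+ve) and MDA-MB-231 (ER-ve) breast cancer cells were exposed to compound or vehicle. Viability was read by MTT and expressed as % cell death versus vehicle, with 4-hydroxytamoxifen as positive control. IC50 came from three independent experiments, each in triplicate.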

MDA-MB-231 [7] = assay: Cell cycle arrest in human MDA-MB-231 cells assessed as apoptosis at 5 uM after 24 hrs using propidium iodide staining by flow cytometry (reference value: 0.10 %); format: functional
MCF7 [8] = assay: Cell cycle arrest in human MCF7 cells assessed as decrease in cyclin D1 protein level at 5 uM after 12 to 24 hrs by immunoblotting method; format: functional, cell-based
MCF7 [9] = assay: Cell cycle arrest in human MCF7 cells assessed as apoptosis at 3 uM after 24 hrs using propidium iodide staining by flow cytometry (reference value: 0.06 %); format: functional
MCF7 [10] = assay: Induction of apoptosis in human MCF7 cells assessed as reduction in cell viability at 5 uM after 24 hrs by MTT assay in presence of LEHD-FMK; format: functional, cell-based
MCF7 [11] = assay: Induction of apoptosis in human MCF7 cells assessed as caspase-8 cleavage at 5 uM after 6 hrs by immunoblotting method; format: functional, cell-based
MCF7 [12] = assay: Induction of apoptosis in human MCF7 cells assessed as PARP cleavage after 6 to 24 hrs by densitometry; format: functional, cell-based
How it was run: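 Lysates from treated MCF-7 cells were immunoblotted for PARP, and cleaved PARP was quantified by densitometry. Data are mean ± SEM of three independent experiments.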

MCF7 [13] = assay: Induction of apoptosis in human MCF7 cells assessed as late apoptotic cells at 3 uM after 24 hrs using annexin V/PI staining by flow cytometry (reference value: 6.46 %); format: functional
How it was run: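 MCF-7 cells were exposed to vehicle or the indicated compound concentrations for 24 h. Phosphatidylserine exposure was then measured by flow cytometry after staining with FITC-labelled Annexin V and propidium iodide. Apoptotic cell fractions were read from dot plots relative to vehicle.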

MCF7 [14] = assay: Induction of apoptosis in human MCF7 cells assessed as caspase-3 cleavage at 5 uM after 3 hrs by immunoblotting method; format: functional, cell-based
MCF7 [15] = assay: Antitumor activity against human MCF7 cells xenografted in athymic nude mouse assessed as reduction in tumor volume at 16 mg/kg/day, po for 21 days measured after 21 days relative to control; format: functional; parameters: scale not given: the % may be the effect or the level left
MDA-MB-231 [16] = assay: Cell cycle arrest in human MDA-MB-231 cells assessed as accumulation at S phase at 5 uM after 24 hrs using propidium iodide staining by flow cytometry (reference value: 28.59 %); format: functional
MCF7 [17] = assay: Induction of apoptosis in human MCF7 cells assessed as reduction in mitochondrial membrane potential at 1 to 5 uM after 12 hrs by Jc-1 staining-based flow cytometry; format: functional, cell-based
MDA-MB-231 [18] = assay: Cell cycle arrest in human MDA-MB-231 cells assessed as apoptosis at 3 uM after 24 hrs using propidium iodide staining by flow cytometry (reference value: 0.10 %); format: functional
MDA-MB-231 [19] = assay: Cell cycle arrest in human MDA-MB-231 cells assessed as accumulation at G2 phase at 5 uM after 24 hrs using propidium iodide staining by flow cytometry (reference value: 18.75 %); format: functional
MCF7 [20] = assay: Cell cycle arrest in human MCF7 cells assessed as apoptosis at 1 uM after 24 hrs using propidium iodide staining by flow cytometry (reference value: 0.06 %); format: functional
MCF7 [21] = assay: Cell cycle arrest in human MCF7 cells assessed as accumulation at G2 phase at 3 uM after 24 hrs using propidium iodide staining by flow cytometry (reference value: 7.46 %); format: functional
MCF7 [22] = assay: Cell cycle arrest in human MCF7 cells assessed as accumulation at G1 phase at 3 uM after 24 hrs using propidium iodide staining by flow cytometry (reference value: 67.73 %); format: functional
MCF7 [23] = assay: Antiproliferative activity against human MCF7 cells after 48 hrs by MTT assay; format: functional, cell-based; settings: MCF7, 48 h; how it was run: as §1
MCF7 [24] = assay: Antiproliferative activity against human MCF7 cells after 24 hrs by MTT assay; format: functional, cell-based; settings: MCF7, 24 h; how it was run: as §1
MCF7 [25] = assay: Cell cycle arrest in human MCF7 cells assessed as accumulation at G2 phase at 5 uM after 24 hrs using propidium iodide staining by flow cytometry (reference value: 7.46 %); format: functional
MDA-MB-231 [26] = assay: Antiproliferative activity against human MDA-MB-231 cells after 24 hrs by MTT assay; format: functional, cell-based; settings: MDA-MB-231, 24 h; how it was run: as §1
Vero = assay: Cytotoxicity against african green monkey Vero cells after 24 hrs by MTT assay; format: cell-based; settings: chlorocebus sabaeus
How it was run: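 Vero, HEK-293 and primary rat calvarial osteoblasts were given vehicle or a range of concentrations for 24 h. Cell death was expressed as % relative to vehicle.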

MCF7 [27] = assay: Induction of apoptosis in human MCF7 cells assessed as early apoptotic cells at 3 uM after 24 hrs using annexin V/PI staining by flow cytometry (reference value: 3.19 %); format: functional

## Cc1ccc(S(=O)(=O)N2Cc3ccccc3OC[C@@H]2Cc2ccc(OCCN3CCCCCC3)cc2)cc1.Cl
MCF7 [1]
  Activity: Active
MDA-MB-231 [2]
  Activity: 7.46%
MCF7 [3]
  Activity: 15.13%
MCF7 [4]
  Activity: 18.93%
MCF7 [5]
  Activity: Active
MCF7 [6]
  IC50: 1.83 µM
MDA-MB-231 [7]
  Activity: 1.47%
MCF7 [8]
  Activity: Active
MCF7 [9]
  Activity: 0.52%
MCF7 [10]
  Activity: inactive
MCF7 [11]
  Activity: Active
MCF7 [12]
  Activity: Dose-dependent effect
MCF7 [13]
  Activity: 25.59%
MCF7 [14]
  Activity: Active
MCF7 [15]
  Activity: 50%
MDA-MB-231 [16]
  Activity: 17.71%
MCF7 [17]
  Activity: Active
MDA-MB-231 [18]
  Activity: 3.61%
MDA-MB-231 [19]
  Activity: 6.48%
MCF7 [20]
  Activity: 2.59%
MCF7 [21]
  Activity: 6.86%
MCF7 [22]
  Activity: 86.96%
MCF7 [23]
  IC50: 3.55 µM
MCF7 [24]
  IC50: 6.78 µM
MCF7 [25]
  Activity: 6.44%
MDA-MB-231 [26]
  IC50: 7.2 µM
Vero
  Activity: Non-toxic
MCF7 [27]
  Activity: 20.74%
